Screens from PubChem.
STAT1 activator = increases IFN-gamma driven STAT1 reporter signal; NIH 3T3 STAT1-luciferase reporter, luminescence; 100% = IFN-gamma alone, no compound; activation (% of control), % at 5.5 µM; 200,000 tested, 2.6% active; AID 932;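 active = activation above the screen-wide mean activation plus 3 SD, cut at about 130% in these data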
APP 5'UTR act = APP 5'UTR luciferase reporter activation. SH-SY5Y APP 5'UTR luciferase reporter, luminescence; zero percent = DMSO vehicle wells. activation, % at 2 µM. 190,000 tested, 1% active. AID 1276;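 active = activation above a set limit, based on mean plus 3 SD of controls, cut at about 140% in these data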
MDM2 E3 inh = Mdm2 E3 ligase (human) inhibition | Q00987 | signal enhancement, % at 5 µM | cell-based MDM2 ubiquitination luciferase reporter, 2 h; 0 = plate control, 100 = twice control, blank-subtracted | 210,000 tested, 0.11% active | AID 1230;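 active = signal enhancement of 30% or more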;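 note: luminescence tracks abundance of the self-degrading MDM2-luciferase fusion protein; higher signal means inhibition of MDM2 E3 ligase activity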
Target sequence (Q00987 whole entry, looked up, the tested form may be a part): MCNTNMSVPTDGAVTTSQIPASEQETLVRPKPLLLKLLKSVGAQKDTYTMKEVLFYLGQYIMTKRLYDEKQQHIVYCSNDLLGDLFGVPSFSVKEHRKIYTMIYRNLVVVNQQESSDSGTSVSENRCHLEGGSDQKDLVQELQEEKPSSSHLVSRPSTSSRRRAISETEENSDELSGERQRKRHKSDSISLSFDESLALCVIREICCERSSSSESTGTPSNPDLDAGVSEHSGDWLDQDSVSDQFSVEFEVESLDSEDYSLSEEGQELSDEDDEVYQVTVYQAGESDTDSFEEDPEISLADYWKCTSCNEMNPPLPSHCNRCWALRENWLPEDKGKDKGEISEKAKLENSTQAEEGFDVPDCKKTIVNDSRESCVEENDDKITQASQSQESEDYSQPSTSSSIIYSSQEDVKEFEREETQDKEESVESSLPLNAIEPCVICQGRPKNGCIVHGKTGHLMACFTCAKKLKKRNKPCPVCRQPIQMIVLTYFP
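system = mammalian cells stably expressing self-ubiquitinating, self-degrading MDM2 E3–luciferase fusion | quantity = 2000 cells per well seeded | incubation = 4 h cell settling then 2 h compound exposure, 37 °C | signal = SteadyLite luminescence, 15 min reagent step | benchmarks = plate control and blank wells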
AHR activator = activates the human aryl hydrocarbon receptor. AHR-responsive luciferase reporter cells, luminescence. 320,000 tested, 2.5% active. AID 2796. P35869. activation, % at 5 µM; in the data active = activation above about 47%
PERK inh = blocks human PERK kinase; inhibition, % at 5.6 µM; Q9NZJ5; CHO PERK-DD fusion, SEAP luminescence translation reporter; 220,000 tested, 0.17% active;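 active = inhibition above the mean inhibition of all tested compounds plus 3 SD, set separately per screening campaign, cut at about 2.9% in these data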;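 note: PERK kinase domain activated by AP20187 dimerizer at 100 nM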
NF-kB expr up = raises NF-kB expression in human neuronal cells | 190,000 tested, 1.6% active | AID 1239 | NF-kB reporter expression; hits give high values | fold change at 12.5 µM; in the data active = fold change above about 3.3
A number is an active result; n = inactive; x = not tested or not shown. Most compounds without a hit are left out; they make up all but 4.5% or so of the library.

SMILES	STAT1 activator	APP 5'UTR act	MDM2 E3 inh	AHR activator	PERK inh	NF-kB expr up
O=C(N1CCCCC1)N1CCC(c2nc3ccccc3[nH]2)CC1	x	x	x	n	n	x
NC(=O)c1ccsc1NC(=O)c1cc(=O)c2ccccc2o1	138.4	n	x	n	n	n
CCOC(=O)c1c(C)[nH]c(C(=O)NNC(=O)c2ccccc2)c1C	145.8	164.4	n	n	n	3.42
O=C(Cc1ccccc1)Nn1c(O)c(/C=C2\C=Nc3ccccc32)sc1=S	n	n	n	76.2	n	n
COc1cccc(/C=C/c2nc3c(cnn3-c3ccccc3)c(=O)[nH]2)c1	n	n	n	n	n	n
N#Cc1ccc(OCC(=O)NCC2COc3ccccc3O2)cc1 (stereo not drawn)	x	x	x	n	x	x
O=C(NC(=S)NCCc1ccccc1)c1ccccc1F	x	x	x	74.5	x	x
CCc1nnc(NC(=O)c2oc3ccccc3c2COC(C)C)s1	x	x	x	74.4	x	x
C=CCSc1n[nH]c(-c2cccs2)n1	x	x	n	n	n	x
Cc1ccc(C)n1-c1ccc(NC(=O)c2ccccc2)cc1	n	n	n	n	n	n
O=P(O)(CCc1ccccc1)CN1CCCCC1	n	n	n	n	n	n
Cc1cc(NC(=O)C(C)SCC(=O)N(C)CC(=O)Nc2ccc(F)cc2)no1 (stereo not drawn)	x	x	x	n	x	x
C=CCSc1nc(N)c(C(=O)Nc2ccccc2OC)cc1C(=O)Nc1ccccc1	n	n	n	75	n	n
CCOc1ccc(CNCCc2ccc(S(N)(=O)=O)cc2)cc1	n	n	n	n	n	n
C(=C\c1nc(-c2ccncc2)no1)/c1ccccc1	150	n	x	n	n	x
COc1ccc(C2CC(=O)Nc3n[nH]c(-c4ccccc4)c32)cc1OC (stereo not drawn)	n	n	n	n	n	n
Oc1ccc(-c2csc(NCc3ccco3)n2)cc1	n	n	n	n	n	3.7
O=C(Nc1nc2c(s1)CCCC2)Oc1ccccc1	n	n	n	n	n	n
CC1CCC(NC(=O)C(=O)Nc2ccc3c(c2)OCO3)CC1 (stereo not drawn)	x	x	x	49	x	x
O=C(/C=C/c1ccccc1)Nc1ccc2c(c1)C(=O)NC2=O	129	n	n	n	n	n
CCOC(=O)C1CCCN(C(=O)c2cc3c(OC)c(OC)c(OC)cc3[nH]2)C1 (stereo not drawn)	x	x	x	n	x	x
CC1CCCN(C(=O)CSc2nnc(-c3ccncc3)n2C)C1 (stereo not drawn)	n	n	n	n	n	n
Cc1ccc(-n2nnnc2SCc2ccccn2)cc1C	n	n	n	n	n	n
Cc1cc(C)n2nc(C(=O)OCC(=O)N(CC(C)C)C3CCS(=O)(=O)C3)nc2n1 (stereo not drawn)	x	x	x	n	x	x
O=C(N/N=C/c1c[nH]c2ccccc12)c1cc(Br)ccc1O	x	x	x	77	x	x
SMILES	STAT1 activator	APP 5'UTR act	MDM2 E3 inh	AHR activator	PERK inh	NF-kB expr up
c1ccc(-c2n[nH]c(-c3ccccn3)n2)nc1	144.5	n	n	n	n	n
Cc1ccc2c(c1)N(CC(=O)NCCc1ccccc1)C(=O)c1cccnc1O2	x	x	x	n	x	x
CCc1ccccc1NC1=NCC(=O)N1Cc1ccc2c(c1)OCO2	n	n	n	n	n	n
Cc1c(C(=O)Nc2cccc(Cl)c2)c2ccccn2c1CCc1ccncc1	n	n	n	x	n	n
CC(C)(C)c1ccc(OCCC(=O)NNC(=O)c2ccncc2)cc1	x	x	x	n	x	x
CC1CCN(C(C(=O)Nc2ccc3c(c2)OCO3)c2ccccc2)CC1 (stereo not drawn)	x	n	n	48	x	n
COc1ccc(CC2=C(O)c3ccccc3C(=O)C2=O)cc1	x	x	x	n	x	x
Cc1nn(-c2ccccc2)nc1C(=O)Nc1ccc2[nH]ncc2c1	x	x	n	52.4	n	x
Cc1csc(NC(=O)c2ccc(C)o2)n1	n	n	n	n	n	n
CCn1nc(NC(=O)c2ccncc2)c2cc3cc(C)ccc3nc21	n	n	n	62	n	n
Cc1ccc(C(=O)N[C@H](C(=O)OCc2cc(=O)oc3cc(C)ccc23)C(C)C)cc1	n	n	n	n	n	n
CC1CCN(C(=O)Cn2nnc(-c3ccccc3)n2)CC1	x	x	x	n	x	x
O=C(Nc1cccc(F)c1)c1ccc2c(c1)OCCO2	x	x	x	n	x	x
CCOc1ccccc1N/C(=C(/C(Cl)=C(Cl)Cl)[N+](=O)[O-])n1cncn1	n	n	n	54.1	n	n
O=C1c2cccc3cccc(c23)C(=O)N1CCc1ccccc1	n	n	n	52.5	n	n
O=C(CSC1=NCCN1)Nc1cccc(C(F)(F)F)c1	141.6	n	n	n	n	n
Cc1noc(-c2ccc(C(F)(F)F)cc2)c1NC(=O)Nc1ccc(Cl)cc1	x	x	n	n	n	x
O=C(Nc1ccccc1Cl)C1CC(=O)n2c(nc3ccccc32)N1 (stereo not drawn)	n	n	n	n	n	n
CC(C)C(=O)Nc1cccc(NC(=O)c2cc3ccccc3o2)c1	130	n	n	n	n	n
Cc1cccc(CCNS(=O)(=O)c2ccc3c(c2)CCN3C(=O)CCC(=O)O)c1	x	x	x	n	x	x
O=C(N/N=C/c1c[nH]c2ccccc12)c1[nH]c2ccc(Br)cc2c1-c1ccccc1	n	n	n	x	n	3.6
Cc1cc(C(=O)CSc2nnnn2C)c(C)n1-c1ccc2c(c1)OCCO2	137.5	n	n	n	n	n
COc1ccc(CCNc2cc(C)nc3c(-c4ccc(Cl)cc4)cnn23)cc1OC	n	n	n	69	n	n
CCOc1ccc(C(=O)Nc2ccccc2-c2ccccc2)cc1Cl	n	n	n	n	n	n
Cc1cccc(NC(=S)NNc2cccc(Cl)c2)c1	x	x	x	53	x	x
SMILES	STAT1 activator	APP 5'UTR act	MDM2 E3 inh	AHR activator	PERK inh	NF-kB expr up
CC(C)(O)C#Cc1ccc(CN2CCN(Cc3ccsc3)C(CCO)C2)cc1 (stereo not drawn)	n	n	n	n	n	3.83
Oc1ccccc1/C=N/n1c2ccccc2c2ccccc21	n	n	n	n	n	n
O=C(NC(=S)Nc1ccc(N2CCCCC2)cc1)c1ccco1	132	n	n	n	n	n
COc1cc(/C=N/N=C(N)N)ccc1OCc1ccc(Cl)cc1	n	180	n	n	n	n
O=C(Nc1cccc(-c2csc(Nc3cccc(C(F)(F)F)c3)n2)c1)c1ccccc1	x	x	n	n	x	x
COc1ccc(C2=NS(=O)(=O)N(C)C(C(=O)Nc3ccc(F)cc3F)=C2)cc1	x	x	x	n	x	x
O=C(c1ccccc1)c1cccc(NC(=O)c2ccco2)c1	129	n	n	n	n	n
COc1ccc(Br)cc1C(=O)Nc1cccc(C)c1	n	n	n	50.0	n	n
CCc1ccc(Nc2cnn(-c3nc4ccccc4s3)c(=O)c2Cl)cc1	n	n	n	49.0	n	n
COc1ccc2nc(N=Nc3ccc(O)c4ccccc34)sc2c1	n	n	n	73	n	n
O=C(NNS(=O)(=O)c1ccc(Cl)cc1)c1sccc1-n1cccc1	n	n	n	n	n	n
CCOC(=O)C1=C(Cc2ccc(Cl)cc2)C(=O)c2ccccc2C1=O	n	n	n	86	n	n
CC(=O)c1c(C)[nH]c(C(=O)Nc2cccnc2)c1C	n	n	n	57.1	n	n
